# Reference: PubChem BioAssay AID743061 (The Scripps Research Institute Molecular Screening Center, 2013)
# Target: Methionine--tRNA ligase, mitochondrial (Homo sapiens) (UniProt Q96GW9)
# Experiment: inhibitors of human mitochondrial MetRS, late-stage follow-up, selectivity assay for T. brucei MetRS inhibitor project, biochemical, radioactivity, round 1 (AID 743061);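 further: 0% = DMSO with full reaction and 100% = DMSO wells lacking tRNA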
# Conditions: recombinant human mtMetRS, [3H]Met tRNA charging, at 10 µM, stronger effect = higher value
# Summary of the method: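 Material: Recombinant human mitochondrial methionyl-tRNA synthetase (MetRS) | Medium: pH 8.0 buffer, 2.5 mM ATP | Reagent: [3H]Met 240 nM plus bulk E. coli tRNA | Compound: 10 and 1 µM | Schedule: 15 min compound–enzyme preincubation, then 1 h reaction at room temperature | Measured by: Scintillation counts of TCA-precipitated charged tRNA on filters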
row,Structure (SMILES),inhibition [%]
1,O=C(Cn1cc(C(=O)C(=O)N2CCOCC2)c2ccccc21)Nc1cccc(C(F)(F)F)c1,-6.56
2,CCN(CC)C(=O)C(=O)c1cn(CC(=O)N2CCCc3ccccc32)c2ccccc12,-1.92
3,CCN(CC)C(=O)C(=O)c1cn(CC(=O)Nc2cccc(OC)c2)c2ccccc12,17.3
4,COc1ccccc1NC(=O)CSc1nnc2c(n1)[nH]c1ccc(C)cc12,7.39
5,CN(CC(=O)Nc1ccc(Cl)cc1)C(=O)c1ccc(-n2cncn2)c([N+](=O)[O-])c1,-19.1
6,Clc1ccc(-c2nnc(SCc3nc4ccccc4[nH]3)o2)c(Cl)c1,41.9
7,COc1cccc(NC(=O)CSc2nnc3c(n2)[nH]c2ccc(C)cc23)c1,40.4
8,O=C(Cn1cc(C(=O)C2CC2)c2ccccc21)Nc1cccc(C(F)(F)F)c1,11.9
9,CN1CC(=O)N2C(c3cccc([N+](=O)[O-])c3)c3[nH]c4ccccc4c3C[C@H]2C1=O (stereo not given in full),14
10,CCN(CCc1nc2ccc(C)cc2[nH]1)C(=O)c1ccc2ncccc2c1,1.1
11,CN(Cc1cc(Cl)cc(Cl)c1)[C@H]1C[C@H]2c3[nH]c4ccccc4c3CCN2C(=O)[C@H]1CO,80.3
12,CC1Cc2ccccc2N1C(=O)Cn1cc(C(=O)C(=O)N2CCOCC2)c2ccccc21 (stereo not given),7.77
13,Cn1c(CCNC(=O)c2ccc(Cl)cc2)nc2ccccc21,12.5
14,COc1ccc(NC(=O)CSc2nnc3c4cc(C)ccc4n(C)c3n2)cc1,8.46
15,CC(C)(C)[C@H]1C=C(C(=O)NCc2nc3ccccc3[nH]2)O[C@@H](OCc2ccc(CO)cc2)C1,10.3
16,O=C(Cn1cc(C(=O)C(=O)N2CCOCC2)c2ccccc21)NCc1ccccc1,10.3
17,O=C(NCCc1nc2ccccc2[nH]1)c1ccc(Cl)cc1Cl,48.7
18,O=C(NCc1nc2ccccc2[nH]1)C1=C[C@@H](c2ccc(Br)cc2)C[C@@H](OCc2ccc(CO)cc2)O1,16.7

row,Structure (SMILES),inhibition [%]
1,O=C(Cn1cc(C(=O)c2ccccc2)c2ccccc21)Nc1cccc(C(F)(F)F)c1,9.64
2,CNC(=S)N(CCc1ccccc1)C1CC(=O)N(c2ccc(Br)cc2)C1=O (stereo not given),83.7
3,Cc1cc2cc(C(=O)N3CCCC(c4nc5ccccc5[nH]4)C3)ccc2o1 (stereo not given),-1.3
4,O=C(Cn1cnc2ccccc21)Nc1cccc([N+](=O)[O-])c1,-2.2
5,O=C(NCc1nc2ccccc2[nH]1)C1=C[C@H](C2CC2)C[C@H](OCc2ccc(CO)cc2)O1,12.6
6,CCCCCCCCCC1NC(C(=O)O)Cc2c1[nH]c1ccccc21 (stereo not given),9.9
7,CC(=O)c1ccc(N2CCN(C(=O)CCCn3c(=O)[nH]c4ccc(Br)cc4c3=O)CC2)cc1,7.87
8,O=C(NNC(=O)c1ccc(-n2cncn2)c([N+](=O)[O-])c1)c1ccc(Cl)cc1,-21.4
9,CCCCn1c(CCNC(=O)c2ccc(F)cc2)nc2ccccc21,5.87
10,Cc1cccc(C(=O)NCCc2nc3ccccc3n2CCOc2ccccc2)c1,4.57
11,O=C(Cn1cc(C(=O)COc2ccccc2)c2ccccc21)Nc1cccc(C(F)(F)F)c1,3.08
12,O=C(NCc1nc2ccccc2[nH]1)C1=C[C@H](c2csc3ccccc23)C[C@H](OCCCCO)O1,2.21
13,COc1ccc(NC(=O)C2CC(=O)n3c(nc4ccccc43)N2)cc1 (stereo not given),-2.5
14,CC(C)c1nc2ccc(C(=O)N(C)CCc3nc4ccc(F)cc4[nH]3)cc2o1,0.38
15,CC(=O)N(CCc1ccccc1)C1CC(=O)N(c2ccc(Br)cc2)C1=O (stereo not given),2
16,O=C(CC=NOCc1ccc([N+](=O)[O-])cc1)Nc1ccc(Cl)cc1,1.47
17,CC(C)(C)[C@@H]1C=C(C(=O)NCc2nc3ccccc3[nH]2)O[C@H](OCc2ccc(CO)cc2)C1,-5.44
